Tested on: Fibroblast
Test: Multiplex assay against human fibroblast
Type: toxicity, cell-based
Procedure, shortened: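 Tubulin, mitochondrial-mass and membrane-permeability phenotypes are per cents of healthy-nucleus cells. Cells were gated by CellPathfinder machine learning into Hoechst high-intensity objects or normal cells, normal cells into healthy, pyknosed or fragmented nuclei, and pyknosed cells into mitotic or apoptotic. Before that, live cells stained at seeding with Hoechst33342, BioTracker Green Microtubule Cytoskeleton Dye, MitoTracker Red and Annexin V Alexa Fluor 680 were imaged on a CQ1 microscope at 37°C and 5% CO2 after compound addition.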

[1] = 12 h, 1 µM, compound concentration 1 uM, replicate 1
[2] = 12 h, 1 µM, compound concentration 1 uM, replicate 2
[3] = 12 h, 10 µM, compound concentration 10 uM, replicate 1
[4] = 12 h, 10 µM, compound concentration 10 uM, replicate 2
[5] = 24 h, 1 µM, compound concentration 1 uM, replicate 1
[6] = 24 h, 1 µM, compound concentration 1 uM, replicate 2
[7] = 24 h, 10 µM, compound concentration 10 uM, replicate 1
[8] = 24 h, 10 µM, compound concentration 10 uM, replicate 2
[9] = 48 h, 1 µM, compound concentration 1 uM, replicate 1
[10] = 48 h, 1 µM, compound concentration 1 uM, replicate 2
[11] = 48 h, 10 µM, compound concentration 10 uM, replicate 1
[12] = 48 h, 10 µM, compound concentration 10 uM, replicate 2

Oc1c(CN2CCN(c3ccccn3)CC2)cc(Cl)c2cccnc12
Population Apoptotic (%) [1]: 73%
Population Fragmented Nuclei (%) [1]: 17%
Population Healthy Nuclei (%) [1]: 68%
Population Hoechst High Intensity Objects (%) [1]: 4%
Population Membrane Permeable-Phenotype (%) [1]: 1%
Population Mitochondria Different-Phenotype (%) [1]: 0%
Population Mitotic Cells (%) [1]: 26%
Population Normal (%) [1]: 95%
Population Pyknosed Nuclei (%) [1]: 14%
Population Tubulin-Different-Phenotype (%) [1]: 27%
Total Cell Count [1]: 168
Population Apoptotic (%) [2]: 57%
Population Fragmented Nuclei (%) [2]: 27%
Population Healthy Nuclei (%) [2]: 54%
Population Hoechst High Intensity Objects (%) [2]: 5%
Population Membrane Permeable-Phenotype (%) [2]: 8%
Population Mitochondria Different-Phenotype (%) [2]: 6%
Population Mitotic Cells (%) [2]: 42%
Population Normal (%) [2]: 94%
Population Pyknosed Nuclei (%) [2]: 18%
Population Tubulin-Different-Phenotype (%) [2]: 43%
Total Cell Count [2]: 152
Population Apoptotic (%) [3]: 41%
Population Fragmented Nuclei (%) [3]: 17%
Population Healthy Nuclei (%) [3]: 54%
Population Hoechst High Intensity Objects (%) [3]: 5%
Population Membrane Permeable-Phenotype (%) [3]: 0%
Population Mitochondria Different-Phenotype (%) [3]: 25%
Population Mitotic Cells (%) [3]: 58%
Population Normal (%) [3]: 94%
Population Pyknosed Nuclei (%) [3]: 27%
Population Tubulin-Different-Phenotype (%) [3]: 67%
Total Cell Count [3]: 130
Population Apoptotic (%) [4]: 33%
Population Fragmented Nuclei (%) [4]: 25%
Population Healthy Nuclei (%) [4]: 58%
Population Hoechst High Intensity Objects (%) [4]: 2%
Population Membrane Permeable-Phenotype (%) [4]: 2%
Population Mitochondria Different-Phenotype (%) [4]: 9%
Population Mitotic Cells (%) [4]: 66%
Population Normal (%) [4]: 97%
Population Pyknosed Nuclei (%) [4]: 16%
Population Tubulin-Different-Phenotype (%) [4]: 62%
Total Cell Count [4]: 131
Population Apoptotic (%) [5]: 50%
Population Fragmented Nuclei (%) [5]: 19%
Population Healthy Nuclei (%) [5]: 67%
Population Hoechst High Intensity Objects (%) [5]: 3%
Population Membrane Permeable-Phenotype (%) [5]: 0%
Population Mitochondria Different-Phenotype (%) [5]: 3%
Population Mitotic Cells (%) [5]: 50%
Population Normal (%) [5]: 96%
Population Pyknosed Nuclei (%) [5]: 13%
Population Tubulin-Different-Phenotype (%) [5]: 30%
Total Cell Count [5]: 174
Population Apoptotic (%) [6]: 45%
Population Fragmented Nuclei (%) [6]: 29%
Population Healthy Nuclei (%) [6]: 56%
Population Hoechst High Intensity Objects (%) [6]: 5%
Population Membrane Permeable-Phenotype (%) [6]: 8%
Population Mitochondria Different-Phenotype (%) [6]: 7%
Population Mitotic Cells (%) [6]: 55%
Population Normal (%) [6]: 94%
Population Tubulin-Different-Phenotype (%) [6]: 47%
Total Cell Count [6]: 153
Population Apoptotic (%) [7]: 89%
Population Fragmented Nuclei (%) [7]: 26%
Population Healthy Nuclei (%) [7]: 46%
Population Hoechst High Intensity Objects (%) [7]: 0%
Population Membrane Permeable-Phenotype (%) [7]: 1%
Population Mitochondria Different-Phenotype (%) [7]: 15%
Population Mitotic Cells (%) [7]: 10%
Population Normal (%) [7]: 100%
Population Pyknosed Nuclei (%) [7]: 27%
Population Tubulin-Different-Phenotype (%) [7]: 57%
Total Cell Count [7]: 139
Population Apoptotic (%) [8]: 56%
Population Fragmented Nuclei (%) [8]: 35%
Population Healthy Nuclei (%) [8]: 41%
Population Hoechst High Intensity Objects (%) [8]: 2%
Population Mitochondria Different-Phenotype (%) [8]: 11%
Population Mitotic Cells (%) [8]: 43%
Population Normal (%) [8]: 97%
Population Pyknosed Nuclei (%) [8]: 22%
Population Tubulin-Different-Phenotype (%) [8]: 68%
Total Cell Count [8]: 134
Population Apoptotic (%) [9]: 54%
Population Fragmented Nuclei (%) [9]: 17%
Population Healthy Nuclei (%) [9]: 67%
Population Hoechst High Intensity Objects (%) [9]: 5%
Population Membrane Permeable-Phenotype (%) [9]: 1%
Population Mitochondria Different-Phenotype (%) [9]: 1%
Population Mitotic Cells (%) [9]: 45%
Population Normal (%) [9]: 94%
Population Pyknosed Nuclei (%) [9]: 14%
Population Tubulin-Different-Phenotype (%) [9]: 35%
Total Cell Count [9]: 158
Population Apoptotic (%) [10]: 70%
Population Fragmented Nuclei (%) [10]: 25%
Population Healthy Nuclei (%) [10]: 66%
Population Hoechst High Intensity Objects (%) [10]: 0%
Population Membrane Permeable-Phenotype (%) [10]: 4%
Population Mitochondria Different-Phenotype (%) [10]: 4%
Population Mitotic Cells (%) [10]: 30%
Population Normal (%) [10]: 99%
Population Pyknosed Nuclei (%) [10]: 7%
Population Tubulin-Different-Phenotype (%) [10]: 37%
Total Cell Count [10]: 137
Population Apoptotic (%) [11]: 85%
Population Fragmented Nuclei (%) [11]: 31%
Population Healthy Nuclei (%) [11]: 32%
Population Hoechst High Intensity Objects (%) [11]: 2%
Population Membrane Permeable-Phenotype (%) [11]: 0%
Population Mitochondria Different-Phenotype (%) [11]: 9%
Population Mitotic Cells (%) [11]: 14%
Population Normal (%) [11]: 97%
Population Pyknosed Nuclei (%) [11]: 35%
Population Tubulin-Different-Phenotype (%) [11]: 38%
Total Cell Count [11]: 137
Population Apoptotic (%) [12]: 78%
Population Fragmented Nuclei (%) [12]: 34%
Population Healthy Nuclei (%) [12]: 41%
Population Membrane Permeable-Phenotype (%) [12]: 1%
Population Mitochondria Different-Phenotype (%) [12]: 7%
Population Mitotic Cells (%) [12]: 21%
Population Pyknosed Nuclei (%) [12]: 24%
Population Tubulin-Different-Phenotype (%) [12]: 65%

— ChEMBL document CHEMBL5058577, “EUbOPEN Chemogenomics Library 2 (Multiplex)” (2022)
